These results are taken from publication PMC7797077 (Nucleic Acids Research, 2020).

Where no end group is shown, it is not given here. The star is where a group is joined. Bz = O=C(c1ccccc1)*

The subject of test [1] is histone Kbz and Kac in mouse intestinal epithelial cells. Description: NaBz water feeding in mice, western blot of histone Kbz and Kac. It counts as in vivo, C57BL/6N mice. Conditions: ten days of NaBz water feeding at 10, 20 and 50 mM. Put shortly:
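SPF-housed mice drank NaBz water for 10 days. Intestinal tissue was shaken at 200 rpm, 37°C, 20 min in HBSS (no Ca²⁺/Mg²⁺) with 10 mM HEPES, 5 mM EDTA, 1 mM DTT and 3% FBS. Released epithelial cells were pelleted at 1500 rpm, 4°C. Total histones were kit-extracted and BCA-quantified, then run on SDS-PAGE and PVDF. Primary antibodies overnight at 4°C; HRP secondary 1:5,000; ECL. Histone H4 served as loading control; duplicate mice.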
A general note: In western blotting, separated proteins are transferred to a membrane and probed.

Test [2] has as its system nuclear Kbz in HEK 293T and HCT116 cells. Description: Immunofluorescence staining of Kbz after NaBz treatment. It counts as cell-based, human. To be noted: 10 mM NaBz, 24 h. In outline:
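Cells were fixed in 4% formaldehyde for 20 min at RT, permeabilized on ice with 0.5% Triton X-100 for 10 min, and blocked in 3% BSA for 1 h. Anti-pan Kbz (1:500) was applied overnight at 4°C, then Alexa Fluor 594 anti-mouse (1:1000) for 1 h. Mounted with DAPI; confocal imaging.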

Test [3] relates to histone Kbz in HEK 293T, HeLa, HCT116 and HepG2 cells. Description: Western blot of core histone Kbz levels after NaBz treatment. To be noted: 24-h treatment with NaBz at various concentrations. It counts as cell-based, human.
The target of test [4] is AF9 YEATS domain (2-138) (human) (UniProt P42568). The experiment in a line: ITC. A general note: ITC needs no label: the signal is the heat of the interaction.
Test [5] deals with YEATS2 YEATS domain (201-332) S230F (human) (UniProt Q9ULM3). Description: ITC.
Test [6] deals with YEATS2 YEATS domain (201-332) (human) (UniProt Q9ULM3). Description: ITC.
Test [7] addresses T1, AF9 YEATS domain (2-138) F28S (human, UniProt P42568 2-138, F28S).
T1 sequence (looked up): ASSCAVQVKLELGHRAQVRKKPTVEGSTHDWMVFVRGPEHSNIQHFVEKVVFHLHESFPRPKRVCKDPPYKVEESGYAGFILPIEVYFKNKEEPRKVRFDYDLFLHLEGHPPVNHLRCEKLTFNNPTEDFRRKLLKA
Description: ITC.

YEATS2 YEATS domain (201-332) S230F (human), sequence (Q9ULM3 201-332 S230F): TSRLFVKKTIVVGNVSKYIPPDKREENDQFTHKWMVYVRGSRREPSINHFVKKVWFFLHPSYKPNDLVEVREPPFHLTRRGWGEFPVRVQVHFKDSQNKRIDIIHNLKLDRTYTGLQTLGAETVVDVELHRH
YEATS2 YEATS domain (201-332) (human), sequence (Q9ULM3 201-332): as the sequence (Q9ULM3 201-332 S230F) above, with F30S counted along it

For `O=C([O-])c1ccccc1.[Na+]` [NaBz, Sodium benzoate], the “pan Kac level of histone in mouse intestinal epithelial cells” value in test [1] was “not stimulated”. Also, the “histone Kbz signal in mouse intestinal epithelial cells” value in test [1] (two mice per concentration) is on record as “clearly boosted”. Further, the “nuclear Kbz signals (immunofluorescence)” value in test [2] is given as “lightened up”. Also, the “signals of histone Kbz (pan Kbz western blot)” value in test [3] was “upregulated in a dose-dependent manner”.
The term Kd denotes the concentration at which binding is half-saturated. A lower Kd goes with higher affinity. Consider “histone H3_(2-16)K9bz peptide (from UniProt P68431 3-17)”, for which the Kd in test [4] is 5.97 µM.
Turning to “histone H3_(15-39)K27bz peptide (from UniProt P68431 16-40)”, the dH in test [5] is -6.8 kcal/mol. For the same molecule, the Kd in test [6] was found to be 21.6 µM.
Consider RTKQTARK(Bz)STGGKAP (peptide, UniProt P68431 3-17, looked up) [histone H3_(2-16)K9bz peptide], for which the “fold binding enhancement over WT AF9 YEATS” value in test [7] is approximately 1.6 fold.
